Laboratory results published in ChEMBL document CHEMBL1156688, “Synthesis and biological activities of a series of 4,5-diaryl-3-hydroxy-2(5H)-furanones” (Eur J Med Chem, 2008).

Experiments:
[1] = DPPH radical scavenging activity assessed as ratio of drug concentration to DPPH concentration producing 50% decrease in DPPH after 5 mins; format: functional
Method in brief: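 DPPH decay was followed spectrophotometrically at 515 nm, read every 0.02 min, starting from about […] DPPH. ECR50 is the ratio of antioxidant to DPPH concentration giving a 50% fall in DPPH; the methods state 6 min of reaction. Trolox and ascorbic acid served as references.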

[2] = Antioxidant activity assessed as inhibition of peroxynitrite-induced evans blue bleaching at 50 uM; format: functional; design: scale not given: the % may be the effect or the level left
Method in brief: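 Room-temperature assay in 50 mM phosphate-buffered saline, pH 7.4, containing 0.1 mM diethylenetriaminepentaacetic acid, 90 mM NaCl and 5 mM KCl. Test compound, Evans Blue ([…] as printed) and peroxynitrite ([…] as printed) were mixed rapidly. Bleaching was read at 608 nm. Blanks held DMF alone or peroxynitrite degraded for 5 min.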

[3] = biological target: T1, Polyunsaturated fatty acid 5-lipoxygenase (Homo sapiens) (UniProt P09917); test: Inhibition of 5LOX in human whole blood assessed as inhibition of calcium ionophore A-stimulated 5-HETE production at 10 uM; format: tissue-based; design: scale not given: the % may be the effect or the level left
T1 sequence (whole entry): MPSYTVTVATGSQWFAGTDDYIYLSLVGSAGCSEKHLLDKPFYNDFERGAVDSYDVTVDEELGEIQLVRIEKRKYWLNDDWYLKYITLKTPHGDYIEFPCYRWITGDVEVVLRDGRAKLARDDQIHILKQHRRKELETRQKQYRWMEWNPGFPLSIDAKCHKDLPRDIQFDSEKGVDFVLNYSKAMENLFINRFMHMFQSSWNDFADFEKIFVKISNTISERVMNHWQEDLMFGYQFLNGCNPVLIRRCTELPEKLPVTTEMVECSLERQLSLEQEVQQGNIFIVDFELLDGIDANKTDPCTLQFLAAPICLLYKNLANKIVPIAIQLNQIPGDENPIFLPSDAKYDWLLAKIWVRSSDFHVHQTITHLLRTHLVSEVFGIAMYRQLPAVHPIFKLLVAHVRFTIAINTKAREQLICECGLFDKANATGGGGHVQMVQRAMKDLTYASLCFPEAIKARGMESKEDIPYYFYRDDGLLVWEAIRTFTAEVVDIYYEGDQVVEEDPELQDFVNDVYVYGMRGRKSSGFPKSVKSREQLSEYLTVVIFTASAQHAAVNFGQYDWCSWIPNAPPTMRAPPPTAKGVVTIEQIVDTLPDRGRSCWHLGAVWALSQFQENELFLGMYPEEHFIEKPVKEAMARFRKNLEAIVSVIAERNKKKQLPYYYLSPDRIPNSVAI
Method in brief: (§1)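 Fresh heparinized blood from normal volunteers, in 1 mL aliquots, was preincubated 15 min at 37 °C with compound or DMSO vehicle. It was then stimulated with calcium ionophore A23187 for 30 min at 37 °C. Eicosanoids were extracted into ethyl acetate, dried under nitrogen and redissolved in mobile phase. 5-HETE was quantified by reversed-phase HPLC with UV detection.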

[4] = biological target: T1, Polyunsaturated fatty acid 5-lipoxygenase (Homo sapiens); test: Inhibition of 5LOX in human whole blood assessed as inhibition of calcium ionophore A-stimulated 5-HETE production at 100 uM; format: tissue-based; design: scale not given: the % may be the effect or the level left; method in brief: as §1
[5] = biological target: Human immunodeficiency virus type 1 integrase (Human immunodeficiency virus 1, UniProt Q7ZJM1); test: Inhibition of HIV1 integrase
Chain of Human immunodeficiency virus type 1 integrase (Q7ZJM1 whole entry): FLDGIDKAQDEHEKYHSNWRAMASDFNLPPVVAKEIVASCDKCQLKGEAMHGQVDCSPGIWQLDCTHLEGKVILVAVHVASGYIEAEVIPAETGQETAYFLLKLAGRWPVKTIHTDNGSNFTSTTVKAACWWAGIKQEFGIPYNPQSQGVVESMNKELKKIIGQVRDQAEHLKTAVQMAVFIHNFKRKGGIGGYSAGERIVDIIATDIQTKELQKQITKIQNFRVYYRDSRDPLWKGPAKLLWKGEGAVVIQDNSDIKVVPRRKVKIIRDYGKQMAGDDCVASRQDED
Method in brief: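 Wild-type HIV-1 integrase (1 pmol) was tested in a 3′-processing reaction with 0.025 pmol labelled U5A/U5B double-stranded DNA substrate. Buffer was 20 mM Hepes pH 7.2, 10 mM MgCl2, 25 mM NaCl and 1 mM DTT. Oligonucleotides were gel-purified on 18% denaturing acrylamide/urea.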

PC-3 [6] = test: Antiproliferative activity against human PC3 cells at 10 uM after 72 hrs by MTT assay; format: functional; details: PC-3, 72 h
Method in brief: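 PC3 cells were grown in RPMI 1640 with 10% fetal calf serum at 37 °C under 5% CO2. They were plated at 1.8 × 10^4 cells/well and grown 3 days, then serum-starved 24 h to synchronize. Compounds were added in medium with less than 0.1% DMSO. Growth was estimated by colorimetric MTT after 72 h.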

[7] = biological target: Prostaglandin G/H synthase 1 (Homo sapiens) (UniProt P23219); test: Inhibition of COX1 at 100 uM
PC-3 [8] = test: Antiproliferative activity against human PC3 cells after 72 hrs by MTT assay; details: PC-3, 72 h

Row | Structure (SMILES) | Ratio [1] | Activity [2] | Activity [3] | Activity [4] | IC50 [5] | inhibition at 10 µM (PC-3 [6]) | inhibition [7] | IC50 (PC-3 [8])
1 | O=C1O[C@H]([C@@H](O)CO)C(O)=C1O | 0.26 | 83.6% |  |  |  |  |  | 
2 | O=C1OC(c2ccc(O)cc2)C(c2ccc(F)cc2)=C1O (configuration not stated) |  | 0% | 0% | 0% | 300 µM | 31% |  | 
3 | O=C1OCC(c2ccc(O)cc2)=C1O |  |  |  |  | 3.6 µM |  |  | 
4 | O=C1OC(c2cc(O)cc(O)c2)C(c2ccc(F)cc2)=C1O (configuration not stated) |  | 40.9% | 0% | 10.7% | 92 µM | 0% |  | 
5 | O=C1OC(c2ccc(OCc3ccccc3)cc2)C(c2ccc(O)cc2)=C1O (configuration not stated) | 0.3 | 0% | 0% |  | > 300 µM |  |  | 
6 | O=C1OC(c2ccccc2)C(c2ccc(O)cc2)=C1O (configuration not stated) | 0.49 | 29.4% | 0% | 18.6% | > 300 µM |  | 32.9% | 
7 | Cc1ccc(-c2cc(C(F)(F)F)nn2-c2ccc(S(N)(=O)=O)cc2)cc1 [CELECOXIB] |  |  |  |  |  |  |  | 48 µM
8 | O=C1OC(c2ccc(F)cc2)C(c2ccc(O)cc2)=C1O (configuration not stated) | 0.27 | 46.5% | 0% | 16.4% | > 300 µM |  | 16.4% | 
9 | O=C1OC(c2cc(OCc3ccccc3)cc(OCc3ccccc3)c2)C(c2ccc(F)cc2)=C1O (configuration not stated) |  | 0% | 0% |  | 30 µM |  |  | 
10 | O=C1OC(c2ccc(OCc3ccccc3)cc2)C(c2ccc(F)cc2)=C1O (configuration not stated) |  | 0% | 0% |  | > 300 µM |  |  | 
11 | O=C1OC(c2ccc(OCc3ccccc3)c(OCc3ccccc3)c2)C(c2ccc(F)cc2)=C1O (configuration not stated) |  | 0% | 0% |  | 10 µM |  |  | 
12 | O=C1OC(c2ccc(O)c(O)c2)C(c2ccc(O)cc2)=C1O (configuration not stated) | 0.25 | 92% | 35.4% | 79.5% | 9.2 µM | 20% |  | 
13 | O=C1OC(c2ccc(O)cc2)C(c2ccc(O)cc2)=C1O (configuration not stated) | 0.32 | 44.9% | 0% | 27.8% | 220 µM | 0% |  | 
14 | Cc1c(C)c2c(c(C)c1O)CCC(C)(C(=O)O)O2 (configuration not stated) | 0.26 | 90% |  |  |  |  |  | 
15 | O=C1OC(c2ccc(OCc3ccccc3)c(OCc3ccccc3)c2)C(c2ccc(O)cc2)=C1O (configuration not stated) | 0.71 | 4.9% | 12.7% |  | 1 µM |  |  | 
16 | O=C1OC(c2cc(OCc3ccccc3)cc(OCc3ccccc3)c2)C(c2ccc(O)cc2)=C1O (configuration not stated) | 0.65 | 10.4% | 32% |  | > 300 µM |  |  | 
17 | O=C1OC(c2cc(O)cc(O)c2)C(c2ccc(O)cc2)=C1O (configuration not stated) | 0.47 | 33.1% | 0% | 11.6% | 22 µM | 39% |  | 
